Source: PubChem (Sanford-Burnham Center for Chemical Genomics)
PMI act = activators of human phosphomannose isomerase; purified human PMI, coupled resazurin fluorescence, 20 min; stronger effect = higher value; 1 = vehicle control, 0 substrate-free wells; P34949; AID 1214; activation factor at 20 µM; hit rate 0.005% among 190,000;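 active = activation factor of 2 or more at 20 µM, relative to plate controls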
Target sequence (P34949 whole entry, looked up): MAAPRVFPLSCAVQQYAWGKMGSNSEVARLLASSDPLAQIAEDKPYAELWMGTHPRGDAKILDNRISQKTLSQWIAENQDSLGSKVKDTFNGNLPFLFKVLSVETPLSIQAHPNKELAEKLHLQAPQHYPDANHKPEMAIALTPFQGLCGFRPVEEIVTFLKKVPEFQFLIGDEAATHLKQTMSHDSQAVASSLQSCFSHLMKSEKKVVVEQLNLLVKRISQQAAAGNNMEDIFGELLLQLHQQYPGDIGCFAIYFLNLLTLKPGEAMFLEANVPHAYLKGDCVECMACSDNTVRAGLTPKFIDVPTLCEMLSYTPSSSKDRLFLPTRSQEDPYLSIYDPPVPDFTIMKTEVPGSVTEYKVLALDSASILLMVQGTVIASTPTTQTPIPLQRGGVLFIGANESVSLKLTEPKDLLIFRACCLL
Diaph inh CS = inhibits diaphorase or chemically oxidizes, flagging diaphorase assay artifacts; inhibition, % at 20 µM; diaphorase resazurin-to-resorufin fluorescence, NADH, 16 min; bacterial (C. kluyveri) enzyme, not human; hit rate 0.69% among 190,000; AID 1217;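 active = primary screen inhibition at 20 µM above a set limit, cut at about 50% in these data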;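 also: plate controls were DMSO with full reaction for no effect and wells lacking NADH for full effect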
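System: Diaphorase enzyme from Clostridium kluyveri | Amount: Enzyme working solution with 0.14 U/mL diaphorase | Benchmarks: No-NADH positive control and DMSO neutral control | Signal: Fluorescence of resorufin formed from resazurin, Ex 544/Em 590 nm | Schedule: 16-min room-temperature incubation before reading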
PMI act satM6P = activators of human phosphomannose isomerase at near-saturating mannose 6-phosphate. hit rate 0.34% among 190,000. coupled PMI enzyme assay, resazurin fluorescence, 20 min; stronger effect = higher value; 1 = untreated enzyme, 0 = substrate-free blank. activation factor at 20 µM. AID 1216. P34949;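 active = activation factor of 2 or more at 20 µM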
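assay system = human phosphomannose isomerase with PGI, G6PDH, diaphorase coupling enzymes | quantity = 15 ng/mL PMI | incubation = enzyme reaction with compound 20 min at room temperature | medium = HEPES pH 7.4 buffer with MgCl2 and Tween-20 | compound dosing = one concentration, 20 µM, in 1% DMSO | measured by = Diaphorase-driven resazurin-to-resorufin fluorescence, excitation 544, emission 590 nm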
G6PDH counter = counter-screen for G6PDH assay hits: L. mesenteroides G6PDH inhibition. Purified L. mesenteroides G6PDH, diaphorase/resazurin coupled fluorescence, 45 min. inhibition, % at 5 µM. hit rate 0.12% among 200,000. AID 1020; in the data active = inhibition above about 50%
Diaphorase act = activates diaphorase or chemically reduces, flagging diaphorase assay artifacts; Diaphorase/resazurin coupled assay, resorufin fluorescence, 16 min; stronger effect = higher value; 1 = vehicle wells, 0 = NADH-free wells; activation factor at 20 µM; hit rate 0.005% among 190,000;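 active = diaphorase activity raised at least twofold by the compound at 20 µM; inactive = activation factor below 2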
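Assay system: bacterial diaphorase enzyme (C. kluyveri) / Input: enzyme 0.07 U/mL final / Medium: 50 mM HEPES pH 7.4 with 4.542 mM MgCl2, 0.005% Tween 20 / Doses: single compound dose of 20 µM, 1% DMSO final / Incubation: 16 min enzyme reaction, ambient temperature / Signal: fluorescence, excitation 544 nm and emission 590 nm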
An asterisk follows results filed as active. Shown are actives, neighbours in structure and some others; about 1.1% of the full set was active somewhere.

SMILES	PMI act	Diaph inh CS	PMI act satM6P	G6PDH counter	Diaphorase act
CCOC(=O)C1=C(Cc2ccc(Cl)cc2)C(=O)c2ccccc2C1=O	1.2	37	1.6	55*	0.6
CC(C)OC(=O)CSc1nc(Cc2ccccc2)nc2ccccc12	0.9	12	0.9	-1	0.9
COc1cc(/C=N/NC(=O)C(Cc2c[nH]c3ccccc23)NC(=O)OCC(C)C)cc([N+](=O)[O-])c1OCc1ccccc1 (stereo not drawn)	0.9	71*	0.5	15	0.3
c1ccc2c3c(cc(N4CCOCC4)c2c1)OC1(N2CCOCC2)CCCCC1O3 (stereo not drawn)	0.7	25	0.4	50*	0.7
O=C1C(=O)N(c2ccccc2)C(c2ccccc2[N+](=O)[O-])/C1=C(\O)c1ccccc1 (stereo not drawn)	0.9	51*	0.9	13	0.5
O=C(N/N=C/c1cc([N+](=O)[O-])ccc1O)C1CCCCC1	0.7	56*	0.9	16	0.4
COC1=C(OC)C(=O)C(CCCCCCCCCCO)=C(C)C1=O	0.5	57*	0.2	63*	0.4
CCOC(=O)c1cccc(NC(=O)C2(S(=O)(=O)c3ccc(Cl)cc3)CC2)c1	1	12	1.1	0	0.9
CC(C)c1ccc(CN2CC(C(=O)O)CC2=O)cc1 (stereo not drawn)	1.1	-1	1.1	6	1
COc1ccc(-n2c(NC(=O)c3ccco3)c(C#N)c3nc4ccccc4nc32)cc1	0.4	70*	0.3	42	0.3
N/C(COc1cccc(C(F)(F)F)c1)=N\NC(=O)c1cccnc1Oc1ccccc1	1.1	9	1.1	4	0.9
CC(=O)Oc1ccc(C(=O)[C@H]2[C@H]3C(=O)N(c4ccc5ccccc5c4)C(=O)[C@H]3[C@@H]3C=CC=NN32)cc1	1.6	25	2.1*	1	0.8
CC(=O)N(Cc1ccc(F)cc1)C1=C(NCc2ccccc2)C(=O)c2ccccc2C1=O	1.1	34	1.3	51*	0.7
COc1cc(C2C3=C(CCCC3=O)Nc3[nH]n(-c4ccccc4)c(=O)c32)cc(OC)c1OC (stereo not drawn)	1.5	7	1.5	3	0.9
CCn1c(C)nc2cc(C(=O)NNC(=O)Nc3ccc(Cl)cc3)ccc21	1.9	8	2.8*	5	0.9
CCOc1cc2c(C#N)c(N3CCCCC3)nc(N)c2c(N)n1	0.4	58*	0.4	47	0.4
CCOC(=O)C(=O)NNc1ccccc1C	1.5	14	2.2*	0	0.9
Cc1ccc2c3c(c(SCC(=O)Nc4nccs4)nc2c1)CCCC3	1	0	1	-1	1
COc1ccc(C(C)(C)C)cc1NC(=O)c1cc(S(=O)(=O)N(C)C)ccc1N1CCCC1	0.8	16	0.9	-5	0.8
CCOC(=O)N1CCC2(CC1)C(C#N)=C(N)Oc1c2c(C)nn1-c1cccc(Cl)c1	1.5	17	2*	-1	0.8
Cc1ccc(-n2c(=S)[nH]c3c(oc4ccccc43)c2=O)cc1C	0.9	62*	1	8	0.4
CC(C)S(=O)(=O)C1=NSC2=NC(=O)/C(=C\c3ccc(-c4cccc(C(=O)O)c4)o3)C(=N)N21	1.2	74*	1.1	13	0.3
CC1(C)CC(=O)c2cc(C(=O)Nn3cnnc3)c(=O)n(-c3ccccc3)c2C1	1	0	1	5	1
c1ccc2c(c1)[nH]c1c(N3CCOCC3)ncnc12	0.9	2	0.9	-14	1
CCC1(C)NC(=O)N(CC(=O)N2N=C(c3ccccc3)CC2c2ccc(OC)cc2)C1=O (stereo not drawn)	0.8	26	0.8	5	0.7
SMILES	PMI act	Diaph inh CS	PMI act satM6P	G6PDH counter	Diaphorase act
O=C(O)c1ccccc1NN=C1CCCCC1	1.7	19	2.5*	10	0.8
Cc1nn(-c2ccccn2)c2c1C(=O)C(Br)CC2 (stereo not drawn)	0.3	82*	0.3	33	0.2
CCC1(C)Cc2c(sc3nnn(Cc4ccccc4Cl)c(=O)c23)CO1 (stereo not drawn)	0.9	57*	1	4	0.4
CN(C)/C=N/C1=C(C#N)C(c2cccs2)c2ccc3ccccc3c2O1 (stereo not drawn)	0.8	16	0.4	10	0.8
Cc1c(Br)c(=O)oc2c(Br)c(O)ccc12	1.3	5	1.1	0	0.9
NC(=S)N/N=C/c1ccc(Br)o1	1.1	16	1	1	0.8
O=C(COc1cccc(F)c1)Nc1ccc2[nH]c(=O)[nH]c2c1	0.9	55*	0.8	10	0.4
COCc1cc(C)nc2sc(C(=O)N3CCCC3)c(N)c12	1.1	20	1.3	1	0.8
Oc1ccc(/C=N/N=C(c2ccccc2)c2ccccc2)c(O)c1O	0.3	75*	0.4	-28	0.3
CCC(C)(C)C1CCC(=NNc2nc3ccccc3[nH]2)CC1 (stereo not drawn)	1.7	4	2*	2	1
COc1cc(/C=N/NC(=O)C(Cc2c[nH]c3ccccc23)NC(=O)OCC(C)C)cc([N+](=O)[O-])c1O (stereo not drawn)	1	18	0.9	-15	0.8
Cc1cccc(Oc2nc(-c3cccc([N+](=O)[O-])c3)nc3ccccc23)c1C	1	14	0.9	2	0.9
Clc1ncc(CN2CCN(c3ccccc3)CC2)s1	1.1	13	1	7	0.9
CC(=O)NC(c1ccc(Cl)cc1)c1c(O)ccc2ccc(O)cc12 (stereo not drawn)	0.7	26	0.3	54*	0.7
O=C1CSC(=Nc2ccccc2)N1	0.9	9	1	2	0.9
Nc1c(C(=O)C2CC2)sc2nc(-c3ccccc3)cc(C(F)(F)F)c12	1.5	8	2*	13	0.9
COc1ccccc1/C=C/C=N/n1c(-c2cc(C)[nH]n2)n[nH]c1=S	0.8	50*	1	6	0.5
CC(=S)c1c(C)cc2cc(C)ccn12	0.9	7	0.7	-4	0.9
Cc1ncc(CO)c(/C=N/NC(=O)c2cc(O)c(O)c(O)c2)c1O	0.4	60*	0.8	2	0.4
NC(=S)N/N=C/c1ccccc1	0.9	19	1	0	0.8
Oc1cc(-c2ccccc2)c2ccccc2c1	0.2	84*	0.1	39	0.2
CC(=O)OCCCN1C(=O)c2ccc(Br)cc2C1=O	0.9	6	1	8	0.9
